Laboratory results taken from ChEMBL document CHEMBL4819117, “Probing cytochrome P450 (CYP) bioactivation with chloromethylindoline bioprecursors derived from the duocarmycin family of compounds” (Bioorg Med Chem, 2021).

Assays:
EJ [1] = assay: Antiproliferative activity against human EJ138 cells deficit in CYPs assessed as inhibition of cell growth after 96 hrs by MTT assay; type: functional, cell-based
In short: (§1)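 Cells kept as monolayers at 37 °C in 5% CO2: EJ-138 and RT112 in RPMI 1640 with 10% FBS, sodium pyruvate and 2 mM L-glutamine; CHO and CHO-1A1 in DMEM. Compounds were taken from DMSO stocks into medium over 0.001–100 μM, with final DMSO ≤0.1%. Exposure lasted 96 h, then MTT read-out. IC50 values are mean ± SD of at least three independent assays.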

RT-112 = assay: Antiproliferative activity against human RT112 cells proficient in CYP1A1 assessed as inhibition of cell growth after 96 hrs by MTT assay; type: functional, cell-based; conditions: RT-112, 96 h; in short: as §1
CHO [2] = assay: Antiproliferative activity against wild type chinese hamster CHO cells deficit in CYPs assessed as inhibition of cell growth after 96 hrs by MTT assay; type: functional, cell-based; conditions: Cricetulus griseus; in short: as §1
CHO [3] = assay: Antiproliferative activity against chinese hamster CHO cells transfected with CYP1A1 assessed as inhibition of cell growth after 96 hrs by MTT assay; type: functional, cell-based; conditions: Cricetulus griseus; in short: as §1
EJ [4] = assay: Antiproliferative activity against human EJ138 cells assessed as inhibition of cell growth preincubated for 1 hr with CYP null bactosomes measured after 96 hrs by MTT assay; type: functional, cell-based
In short: (§2)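 Compound (50 μM) incubated 1 h at 37 °C with 20 pmol CYP bactosomes (CYP null, 1A1, 1A2, 1B1 or 3A4) in 2 mM NADPH, 1 mM MgCl₂, Tris-HCl pH 7.4. Metabolites were extracted with acetonitrile, centrifuged, and the supernatant dried and taken up in DMSO. EJ138 cells were exposed 96 h and growth read by MTT assay.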

EJ [5] = assay: Antiproliferative activity against human EJ138 cells assessed as inhibition of cell growth preincubated for 1 hr with human CYP1A1 expressing bactosomes measured after 96 hrs by MTT assay; type: functional, cell-based; in short: as §2
EJ [6] = assay: Antiproliferative activity against human EJ138 cells assessed as inhibition of cell growth preincubated for 1 hr with human CYP1A2 expressing bactosomes measured after 96 hrs by MTT assay; type: functional, cell-based; in short: as §2
EJ [7] = assay: Antiproliferative activity against human EJ138 cells assessed as inhibition of cell growth preincubated for 1 hr with human CYP1B1 expressing bactosomes measured after 96 hrs by MTT assay; type: functional, cell-based; in short: as §2
EJ [8] = assay: Antiproliferative activity against human EJ138 cells assessed as inhibition of cell growth preincubated for 1 hr with human CYP3A4 expressing bactosomes measured after 96 hrs by MTT assay; type: functional, cell-based; in short: as §2
EJ [9] = assay: Potentiation factor, ratio of IC50 for antiproliferative activity against human EJ138 cells preincubated for 1 hr with CYP null bactosomes to IC50 for antiproliferative activity against human EJ138 cells preincubated for 1 hr with human CYP1A1 expressing bactosomes; type: functional
In short: (§3)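 Potentiation factor = IC₅₀ in EJ138 given control (CYP null) bactosome extract ÷ IC₅₀ with the named CYP isoform extract. Extracts came from 1 h, 37 °C incubations of 50 μM compound with 20 pmol bactosomes plus 2 mM NADPH, 1 mM MgCl₂, Tris-HCl pH 7.4. Cells were exposed 96 h and read by MTT.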

EJ [10] = assay: Potentiation factor, ratio of IC50 for antiproliferative activity against human EJ138 cells preincubated for 1 hr with CYP null bactosomes to IC50 for antiproliferative activity against human EJ138 cells preincubated for 1 hr with human CYP1A2 expressing bactosomes; type: functional; in short: as §3
EJ [11] = assay: Potentiation factor, ratio of IC50 for antiproliferative activity against human EJ138 cells preincubated for 1 hr with CYP null bactosomes to IC50 for antiproliferative activity against human EJ138 cells preincubated for 1 hr with human CYP1B1 expressing bactosomes; type: functional; in short: as §3
EJ [12] = assay: Potentiation factor, ratio of IC50 for antiproliferative activity against human EJ138 cells preincubated for 1 hr with CYP null bactosomes to IC50 for antiproliferative activity against human EJ138 cells preincubated for 1 hr with human CYP3A4 expressing bactosomes; type: functional; in short: as §3
Cytochrome P450 1A1 [13] = target: T1, Cytochrome P450 1A1 (Homo sapiens, UniProt P04798); assay: Drug metabolism assessed as recombinant human CYP1A1-mediated metabolite M1 with m/z of 375.1 formation at 50 uM incubated for 1 hr in presence of reconstituted protein system by LC-MS analysis; type: ADME; conditions: recombinant enzyme
T1 sequence (P04798 whole entry): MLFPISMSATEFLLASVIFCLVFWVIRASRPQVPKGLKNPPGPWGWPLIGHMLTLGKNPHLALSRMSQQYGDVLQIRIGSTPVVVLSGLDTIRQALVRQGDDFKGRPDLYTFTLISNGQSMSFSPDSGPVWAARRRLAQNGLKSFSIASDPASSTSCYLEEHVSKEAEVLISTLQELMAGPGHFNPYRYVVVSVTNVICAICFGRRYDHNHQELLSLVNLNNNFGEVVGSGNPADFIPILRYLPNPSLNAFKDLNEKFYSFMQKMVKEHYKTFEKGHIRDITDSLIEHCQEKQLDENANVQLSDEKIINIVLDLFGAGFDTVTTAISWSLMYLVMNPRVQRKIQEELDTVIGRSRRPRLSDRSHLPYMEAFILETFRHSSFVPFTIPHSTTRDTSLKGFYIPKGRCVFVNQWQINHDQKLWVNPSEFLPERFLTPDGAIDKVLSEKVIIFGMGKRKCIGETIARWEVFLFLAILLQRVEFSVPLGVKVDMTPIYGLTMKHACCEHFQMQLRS
In short: (§4)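 Substrate at 50 μM with human recombinant CYP1A1 in a reconstituted system: NADPH cytochrome P450 reductase plus freshly prepared DLPC (240 μM) in 100 mM potassium phosphate, pH 7.4. Mixture pre-warmed 3 min at 37 °C, started with NADPH (final 1 mM), incubated 1 h and extracted into dichloromethane. Analysis by reverse-phase HPLC with photodiode array detection and ESI+ quadrupole MS.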

Cytochrome P450 1A1 [14] = target: T1, Cytochrome P450 1A1; assay: Drug metabolism assessed as recombinant human CYP1A1-mediated metabolite M2 with m/z of 345.1 formation at 50 uM incubated for 1 hr in presence of reconstituted protein system by LC-MS analysis; type: ADME; conditions: recombinant enzyme; in short: as §4
Cytochrome P450 1A1 [15] = target: T1, Cytochrome P450 1A1; assay: Drug metabolism assessed as recombinant human CYP1A1-mediated metabolite M3 with m/z of 373.1 formation at 50 uM incubated for 1 hr in presence of reconstituted protein system by LC-MS analysis; type: ADME; conditions: recombinant enzyme; in short: as §4
Cytochrome P450 1A1 [16] = target: T1, Cytochrome P450 1A1; assay: Drug metabolism assessed as recombinant human CYP1A1-mediated metabolite M4 with m/z of 391.1 formation at 50 uM incubated for 1 hr in presence of reconstituted protein system by LC-MS analysis; type: ADME; conditions: recombinant enzyme; in short: as §4
Cytochrome P450 1A1 [17] = target: T1, Cytochrome P450 1A1; assay: Drug metabolism assessed as recombinant human CYP1A1-mediated metabolite M1 with m/z of 327.1 formation at 50 uM incubated for 1 hr in presence of reconstituted protein system by LC-MS analysis; type: ADME; conditions: recombinant enzyme; in short: as §4

Drug metabolism (Cytochrome P450 1A1 [13])	Drug metabolism (Cytochrome P450 1A1 [14])	Drug metabolism (Cytochrome P450 1A1 [15])	Drug metabolism (Cytochrome P450 1A1 [16])	Drug metabolism (Cytochrome P450 1A1 [17])	SMILES	IC50 (EJ [1])	IC50 (RT-112)	IC50 (CHO [2])	IC50 (CHO [3])	IC50 (EJ [4])	IC50 (EJ [5])	IC50 (EJ [6])	IC50 (EJ [7])	IC50 (EJ [8])	Ratio IC50 (EJ [9])	Ratio IC50 (EJ [10])	Ratio IC50 (EJ [11])	Ratio IC50 (EJ [12])
–	–	–	–	–	CC(C)(C)OC(=O)N1CC(CCl)c2ccccc21 (stereo unspecified)	> 25 µM	> 25 µM	> 25 µM	> 25 µM	–	–	–	–	–	–	–	–	–
Metabolite_Detected	Metabolite_Detected	Metabolite_Detected	Metabolite_Detected	–	COc1ccc2[nH]c(C(=O)N3CC(CCl)c4cc(F)ccc43)cc2c1 (stereo unspecified)	18.6 µM	5.04 µM	14.8 µM	6.2 µM	15.8 µM	3.1 µM	5.11 µM	11.9 µM	16.8 µM	5.1	3.1	1.3	0.9
–	–	–	–	Metabolite_Detected	COc1ccc2[nH]c(C(=O)N3CC(CCl)c4ccc(O)cc43)cc2c1 (stereo unspecified)	0.038 µM	0.055 µM	0.03 µM	0.035 µM	–	–	–	–	–	–	–	–	–
